Data as given in publication PMC4390475 (Journal of pharmaceutical sciences, 2015).

How the values were obtained:
[1] = test system: rat plasma proteins; test: Plasma protein binding by gel filtration; assay type: in vitro ADME, Sprague Dawley rat; settings: 2 h, 37°C
Method in brief: (§1)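 Test compound (2.65, 13.3 and 40.0 μM final) was incubated in plasma for 2 h at 37°C. Bound compound was separated on Sephadex G-25 by spin filtration (5 min, 200 × g). Eluates were run in duplicate: EDTA addition, chloroform:methanol extraction, acetonitrile precipitation, then LC-MS/MS (MRM 751 → 195, positive ESI) against 15 plasma standards from 0 to 66.7 μM. Eluate concentration was corrected for protein dilution, measured by microbiuret against BSA standards. % bound = corrected/total (mean ± SD, n = 3).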

[2] = Stability in acidic aqueous buffered solutions; assay type: physicochemical; settings: for stability in acidic buffer: 48 h, 25°C/60%RH
Method in brief: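 Test compound at 10 mg/mL was held in USP buffers: hydrochloric acid (pH 1.40), acetate (pH 4.50) and phosphate (pH 6.80). Incubation was at 25°C/60% RH in sealed, light-protected glass vials. Aliquots taken at 1, 3, 6, 24 and 48 h were diluted 10-fold and analysed by LC-MS, as for the microsomal stability samples.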

[3] = Stability in plasma; assay type: in vitro ADME; settings: mouse plasma diluted 1:1 with PBS, 15 μM, up to 1 h, 37°C
[4] = test system: human plasma proteins; test: Plasma protein binding by gel filtration; assay type: in vitro ADME; settings: 2 h, 37°C
Method in brief: as §1

[5] = test system: Caco-2 cells; test: Bi-directional permeability study using Caco-2 cells; settings: for % Recovery of Test Article A–B (mean) / % Recovery of Test Article B-A (mean): end of experiment
[6] = Stability in plasma; assay type: in vitro ADME; settings: rat plasma diluted 1:1 with PBS, 15 μM, up to 1 h, 37°C
[7] = test system: dog plasma proteins; test: Plasma protein binding by gel filtration; assay type: in vitro ADME, beagle dog; settings: 2.7, 13.3 and 40.0 μM, 2 h, 37°C
Method in brief: as §1

[8] = molecular target: T1, CYP2B6 (Homo sapiens, UniProt P20813); test: CYP inhibition in human liver microsomes; assay type: in vitro ADME; settings: 1 or 10 μM test article, 20 min, 37°C
T1 sequence (P20813 1-491): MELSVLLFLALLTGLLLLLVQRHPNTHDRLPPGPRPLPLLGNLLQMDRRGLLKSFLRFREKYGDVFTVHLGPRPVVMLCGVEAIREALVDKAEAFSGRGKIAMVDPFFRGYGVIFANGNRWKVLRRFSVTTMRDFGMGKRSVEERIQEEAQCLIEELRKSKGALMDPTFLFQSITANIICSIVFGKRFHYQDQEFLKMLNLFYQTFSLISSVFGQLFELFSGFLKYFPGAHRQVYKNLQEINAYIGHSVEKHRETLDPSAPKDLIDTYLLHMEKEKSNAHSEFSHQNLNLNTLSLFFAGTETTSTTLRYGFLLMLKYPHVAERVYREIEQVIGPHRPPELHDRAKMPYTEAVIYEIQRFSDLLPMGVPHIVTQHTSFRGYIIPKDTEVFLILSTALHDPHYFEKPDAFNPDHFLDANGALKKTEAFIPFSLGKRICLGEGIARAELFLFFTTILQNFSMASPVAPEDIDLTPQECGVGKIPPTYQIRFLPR
Method in brief: (§2)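 Pooled human liver microsomes (0.5 mg/mL), 2.5 mM NADPH, 3.3 mM MgCl₂, 0.1 M phosphate pH 7.4, 0.3% DMSO, probe cocktail near Km: phenacetin 25 μM (1A2), bupropion 25 μM (2B6), diclofenac 10 μM (2C9), mephenytoin 20 μM (2C19), bufuralol 10 μM (2D6), testosterone 50 μM and midazolam 4 μM (3A4). Cold acetonitrile quench; LC-MS/MS metabolite peak-area ratio over mean control ×100; n = 3.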

[9] = molecular target: CYP2D6 (Homo sapiens, UniProt P10635); test: CYP inhibition in human liver microsomes; assay type: in vitro ADME; settings: 1 or 10 μM test article, 20 min, 37°C
CYP2D6, sequence (P10635 whole entry): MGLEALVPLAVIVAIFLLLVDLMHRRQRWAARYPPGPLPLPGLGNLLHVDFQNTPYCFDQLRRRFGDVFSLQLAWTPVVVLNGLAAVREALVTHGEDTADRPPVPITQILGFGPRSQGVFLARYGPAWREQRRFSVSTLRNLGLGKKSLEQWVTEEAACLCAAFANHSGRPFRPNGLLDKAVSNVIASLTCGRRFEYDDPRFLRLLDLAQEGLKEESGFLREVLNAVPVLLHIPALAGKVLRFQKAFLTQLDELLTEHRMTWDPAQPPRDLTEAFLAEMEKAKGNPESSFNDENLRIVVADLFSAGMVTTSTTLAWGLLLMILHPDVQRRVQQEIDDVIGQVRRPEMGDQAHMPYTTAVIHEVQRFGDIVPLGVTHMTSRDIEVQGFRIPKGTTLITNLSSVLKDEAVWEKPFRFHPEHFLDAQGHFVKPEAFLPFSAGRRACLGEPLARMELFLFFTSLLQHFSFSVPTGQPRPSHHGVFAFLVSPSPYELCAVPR
Method in brief: as §2

[10] = Stability in simulated gastric fluid; assay type: in vitro ADME; settings: SGF pH 1.2 with pepsin, 37°C, 60 min
Method in brief: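 Simulated gastric fluid (pH 1.2) contained 3.2 g/L porcine pepsin, 2 g/L NaCl and 8 mL/L 6 N HCl, stored at 2–8°C and pre-warmed to 37°C. […] Reactions were stopped with 0.1 M sodium carbonate and chilled acetonitrile containing ¹³C internal standard, filtered, and analysed by LC-MS; content is expressed relative to initial.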

[11] = molecular target: CYP2C9 (Homo sapiens, UniProt P11712); test: CYP inhibition in human liver microsomes; assay type: in vitro ADME; settings: 1 or 10 μM test article, 20 min, 37°C
CYP2C9, sequence (P11712 whole entry): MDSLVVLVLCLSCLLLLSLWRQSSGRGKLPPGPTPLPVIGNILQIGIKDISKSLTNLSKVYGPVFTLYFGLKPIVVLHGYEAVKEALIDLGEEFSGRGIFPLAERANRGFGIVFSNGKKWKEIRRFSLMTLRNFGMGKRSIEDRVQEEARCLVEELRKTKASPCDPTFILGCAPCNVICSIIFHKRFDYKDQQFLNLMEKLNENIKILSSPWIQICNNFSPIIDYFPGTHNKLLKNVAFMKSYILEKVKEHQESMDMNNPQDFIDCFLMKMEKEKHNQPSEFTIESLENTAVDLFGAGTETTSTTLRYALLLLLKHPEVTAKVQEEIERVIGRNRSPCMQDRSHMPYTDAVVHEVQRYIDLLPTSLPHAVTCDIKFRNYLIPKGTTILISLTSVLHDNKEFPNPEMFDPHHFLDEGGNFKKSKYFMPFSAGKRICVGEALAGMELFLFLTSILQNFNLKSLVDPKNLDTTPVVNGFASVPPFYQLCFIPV
Method in brief: as §2

[12] = Metabolic stability using pooled human liver microsomes; assay type: in vitro ADME; settings: 10 and 50 μM, active microsomes, up to 60 min, 37°C
[13] = molecular target: CYP2C19 (Homo sapiens, UniProt P33261); test: CYP inhibition in human liver microsomes; assay type: in vitro ADME; settings: 1 or 10 μM test article, 20 min, 37°C
CYP2C19, sequence (P33261 whole entry): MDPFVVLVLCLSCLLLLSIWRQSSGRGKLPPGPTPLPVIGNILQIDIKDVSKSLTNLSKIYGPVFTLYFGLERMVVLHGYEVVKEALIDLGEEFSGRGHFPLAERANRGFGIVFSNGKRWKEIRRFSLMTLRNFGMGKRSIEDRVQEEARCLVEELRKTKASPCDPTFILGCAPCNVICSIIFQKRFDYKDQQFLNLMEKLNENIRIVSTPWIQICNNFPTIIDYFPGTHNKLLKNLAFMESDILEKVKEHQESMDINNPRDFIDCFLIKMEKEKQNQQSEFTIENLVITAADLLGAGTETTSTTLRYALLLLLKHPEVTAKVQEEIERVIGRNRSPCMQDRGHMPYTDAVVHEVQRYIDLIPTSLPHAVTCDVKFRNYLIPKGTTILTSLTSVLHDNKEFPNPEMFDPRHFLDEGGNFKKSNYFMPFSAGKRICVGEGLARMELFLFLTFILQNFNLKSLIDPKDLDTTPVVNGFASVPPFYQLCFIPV
Method in brief: as §2

[14] = molecular target: T2, CYP1A2 (Homo sapiens, UniProt P05177); test: CYP inhibition in human liver microsomes; assay type: in vitro ADME; settings: 1 or 10 μM test article, 20 min, 37°C
T2 sequence (P05177 1-516): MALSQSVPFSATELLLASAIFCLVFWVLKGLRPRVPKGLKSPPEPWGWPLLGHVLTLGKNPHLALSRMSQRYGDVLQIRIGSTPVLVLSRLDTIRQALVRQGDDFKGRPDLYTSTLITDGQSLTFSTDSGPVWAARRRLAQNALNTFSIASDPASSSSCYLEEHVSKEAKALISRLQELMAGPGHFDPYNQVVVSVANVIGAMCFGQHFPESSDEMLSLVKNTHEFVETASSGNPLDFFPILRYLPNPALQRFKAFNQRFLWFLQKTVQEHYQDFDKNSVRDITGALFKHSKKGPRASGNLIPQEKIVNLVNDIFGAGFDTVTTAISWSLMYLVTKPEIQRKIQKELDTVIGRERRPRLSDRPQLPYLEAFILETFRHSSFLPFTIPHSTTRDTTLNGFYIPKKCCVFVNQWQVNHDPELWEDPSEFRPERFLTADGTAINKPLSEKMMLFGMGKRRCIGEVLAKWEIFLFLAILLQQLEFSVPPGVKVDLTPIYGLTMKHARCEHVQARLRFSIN
Method in brief: as §2

[15] = orally administered, 225 mg/kg; cited from earlier work
[16] = molecular target: CYP3A4 (Homo sapiens, UniProt P08684); test: CYP inhibition in human liver microsomes; assay type: in vitro ADME; settings: 1 or 10 μM test article, 20 min, 37°C
CYP3A4, sequence (P08684 whole entry): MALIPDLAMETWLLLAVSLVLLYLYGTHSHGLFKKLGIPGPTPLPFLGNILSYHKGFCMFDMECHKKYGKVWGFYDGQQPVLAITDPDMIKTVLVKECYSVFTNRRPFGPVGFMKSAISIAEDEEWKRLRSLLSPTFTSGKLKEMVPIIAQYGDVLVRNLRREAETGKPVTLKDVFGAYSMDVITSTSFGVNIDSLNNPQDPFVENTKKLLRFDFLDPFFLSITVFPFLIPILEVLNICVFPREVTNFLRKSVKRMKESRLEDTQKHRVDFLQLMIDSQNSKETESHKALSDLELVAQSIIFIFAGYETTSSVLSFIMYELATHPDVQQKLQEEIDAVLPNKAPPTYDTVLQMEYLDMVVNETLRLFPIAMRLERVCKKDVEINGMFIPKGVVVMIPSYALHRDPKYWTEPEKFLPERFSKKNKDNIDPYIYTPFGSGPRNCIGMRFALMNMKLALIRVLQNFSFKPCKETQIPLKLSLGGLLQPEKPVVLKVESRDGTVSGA
Method in brief: as §2

[17] = Stability in plasma; assay type: in vitro ADME; settings: dog plasma diluted 1:1 with PBS, 15 μM, up to 1 h, 37°C
[18] = Permeability through Transwell plate not containing Caco-2 cells; assay type: in vitro ADME; settings: 24-well Transwell plate not containing Caco-2 cells
Method in brief: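 This run repeated the Caco-2 bi-directional protocol in a Transwell plate without cells. Test compound (10 and 50 μM final) in HBSS, pH 7.4, was placed in duplicate wells for each direction. Receiver aliquots were taken at 30, 60, 90 and 120 min into 10 mM EDTA and replaced with fresh medium. Donor wells were sampled at start and end for recovery. Analysis was LC-MS/MS (positive ESI, MRM), and Papp was calculated from dQ/dt, receiver volume, membrane area and initial concentration.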

[19] = Stability in plasma; assay type: in vitro ADME; settings: human plasma diluted 1:1 with PBS, 15 μM, up to 1 h, 37°C
[20] = negative control; cited from earlier work
[21] = test system: P-gp; test: Bi-directional permeability study using Caco-2 cells; settings: human; for Papp A→B at 120 min, 1 μM: Caco-2, pH 6, Papp A–B (mean); for Papp B→A at 120 min, 1 μM: Caco-2, pH 7.4, Papp B-A (mean)

For `O=C(NCCCN(CCCCN(CCCNC(=O)c1cccc(=O)n1O)C(=O)c1cccc(=O)n1O)C(=O)c1cccc(=O)n1O)c1cccc(=O)n1O` [3,4,3-LI(1,2-HOPO)], the “% protein-bound” value ([1]; 2.65 μM) was “below the lower limit of quantitation”, the “extent of plasma protein binding (rank among species)” value (from here on “extent of plasma protein binding”) ([1]; 2.7, 13.3 and 40.0 μM) was “lowest” and the “stability in acidic buffer” value ([2]; acetate buffer USP pH 4.50, 10 mg/mL) was “stable”. For the same molecule, the “stability in acidic buffer” value ([2]; hydrochloric acid buffer USP pH 1.40, 10 mg/mL) was “stable”, the “stability in hydrochloric acid buffer without pepsin” value ([2]; pH 1.4, 3 h) was “stable” and the “stability in acidic buffer” value ([2]; phosphate buffer USP pH 6.80, 10 mg/mL) was “stable”. For the same molecule, the “stability in plasma (% of test article remaining)” value [3] was “No degradation”, the “% protein-bound” value ([4]; 2.65 μM) was “below the lower limit of quantitation” and the “extent of plasma protein binding” value ([4]; 2.7, 13.3 and 40.0 μM) was “intermediate”. For the same molecule, the “% Recovery of Test Article A–B (mean)” value ([5]; 10 μM + 100 μM ketoconazole) was 120.6%, the “% Recovery of Test Article B-A (mean)” value ([5]; 10 μM + 100 μM ketoconazole) was 90.3% and the “% Recovery of Test Article A–B (mean)” value ([5]; 10 μM) was 112.2%. The “% Recovery of Test Article B-A (mean)” value ([5]; 10 μM) was 87.2%, the “% Recovery of Test Article A–B (mean)” value ([5]; 50 μM + 100 μM ketoconazole) was 114.9% and the “% Recovery of Test Article B-A (mean)” value ([5]; 50 μM + 100 μM ketoconazole) was 85.7%. The “% Recovery of Test Article A–B (mean)” value ([5]; 50 μM) was 105.5%, the “% Recovery of Test Article B-A (mean)” value ([5]; 50 μM) was 97.6% and the “concentration in the receiving wells” value ([5]; 10 and 50 μM solutions, lower limit of quantitation) was less than 0.5 µM. The “permeability across the Caco-2 monolayer” value ([5]; bi-directional, 10 and 50 μM) was “not permeable”, the “stability in plasma (% of test article remaining)” value [6] was “No degradation” and the “extent of plasma protein binding” value [7] was “greatest”. For the same molecule, the “% CYP activity relative to control” value [8] was “none of the CYP isoforms were significantly influenced”, the “% CYP activity relative to control” value [9] was “none of the CYP isoforms were significantly influenced” and the “% of the initial content remained in simulated gastric fluid” value ([10]; 1 μM) was 76%. The “% of the initial content remained in simulated gastric fluid” value ([10]; 10 μM) was 72%, the “% CYP activity relative to control” value [11] was “none of the CYP isoforms were significantly influenced” and the “% of test article remaining (metabolic stability)” value [12] was “no loss of parent test article”. The “% CYP activity relative to control” value [13] was “none of the CYP isoforms were significantly influenced”, the “% CYP activity relative to control” value [14] was “none of the CYP isoforms were significantly influenced” and the plasma concentration [15] was “less than 2 μg/mL”. For the same molecule, the “% CYP activity relative to control” value [16] was “none of the CYP isoforms were significantly influenced”, the “stability in plasma (% of test article remaining)” value [17] was “No degradation” and the “permeation of the Transwell membrane in the absence of Caco-2 cells” value [18] was “detectable levels”. For the same molecule, the “stability in plasma (% of test article remaining)” value [19] was “No degradation”.

In the case of `CC(C)NCC(O)COc1cccc2ccccc12` (stereo not drawn) [propranolol], the “stability in gastric fluid” value [20] is given as “stable”.

In the case of `C[C@H]1O[C@@H](O[C@H]2[C@@H](O)C[C@H](O[C@H]3[C@@H](O)C[C@H](O[C@H]4CC[C@@]5(C)[C@H](CC[C@@H]6[C@@H]5C[C@@H](O)[C@]5(C)[C@@H](C7=CC(=O)OC7)CC[C@]65O)C4)O[C@@H]3C)O[C@@H]2C)C[C@H](O)[C@@H]1O` [digoxin, reference compound], the Papp A→B at 120 min, 1 μM ([21]; 1 μM + 100 μM ketoconazole) is reported as 37 nm/s, the Papp A→B at 120 min, 1 μM ([21]; 1 μM, control) is reported as 31 nm/s and the Papp B→A at 120 min, 1 μM ([21]; 1 μM + 100 μM ketoconazole) is reported as 18 nm/s. It also gave a Papp B→A at 120 min, 1 μM ([21]; 1 μM, control) of 86 nm/s.
